According to ChEMBL document CHEMBL2385038, “Bioactive dibenzocyclooctadiene lignans from the stems of Schisandra neglecta” (J Nat Prod, 2013):

Tests used:
PC-3 = experiment: Cytotoxicity against human PC3 cells after 3 days by MTT assay; assay type: functional, cell-based; settings: PC-3, 72 h
Method in brief: (§1)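 MTT viability assay on NB4 (acute promyelocytic leukemia), A549 (lung adenocarcinoma), SHSY5Y (neuroblastoma), PC3 (prostate) and MCF7 (breast adenocarcinoma) cells, reported as IC50. Paclitaxel was the positive control. Performed in triplicate.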

NB-4 = experiment: Cytotoxicity against human NB4 cells after 3 days by MTT assay; assay type: functional, cell-based; settings: NB-4, 72 h; method in brief: as §1
[1] = Cytotoxicity against human SH-SY5Y cells after 3 days by MTT assay; assay type: functional, cell-based; settings: 72 h; method in brief: as §1
[2] = tested on: Human immunodeficiency virus 1; experiment: Antiviral activity against HIV-1 3B infected in human C8166 cells assessed as inhibition of virus-induced cytopathic effect after 3 days by Syncytia Assay; assay type: functional, organism-based; settings: Human immunodeficiency virus 1, 3B, C8166, 72 h
Method in brief: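 Inhibition of HIV-1-induced cytopathic effect in C8166 cells, expressed as EC50. Azidothymidine (AZT) served as the positive control. Performed in triplicate.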

A549 = experiment: Cytotoxicity against human A549 cells after 3 days by MTT assay; assay type: functional, cell-based; settings: A549, 72 h; method in brief: as §1
MCF7 = experiment: Cytotoxicity against human MCF7 cells after 3 days by MTT assay; assay type: functional, cell-based; settings: MCF7, 72 h; method in brief: as §1
[3] = Therapeutic index, ratio of CC50 for human C8166 cells to EC50 for HIV-1 3B; assay type: cell-based; settings: read-out: Ratio CC50/EC50
[4] = Cytotoxicity against human C8166 cells after 3 days by MTT assay; assay type: cell-based
Method in brief: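 Viability of uninfected C8166 cells was measured by MTT to give CC50, alongside the anti-HIV-1 assay. Performed in triplicate.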

COc1c(O)cc2c(c1OC)-c1c(cc3c(c1OC)OCO3)[C@H](OC(=O)C(C)C)[C@H](C)[C@H](C)C2
IC50 (PC-3): > 10 µM
IC50 (NB-4): > 10 µM
IC50 [1]: > 10 µM
EC50 [2]: 8.2 µM
IC50 (A549): > 10 µM
IC50 (MCF7): > 10 µM
selectivity ratio [3]: 18.1
CC50 at 72 h [4]: 149 µM

COc1c(OC)c(C(=O)O)c2c(c1OC)-c1c(cc3c(c1OC)OCO3)[C@H](O)[C@H](C)[C@H](C)C2
IC50 (PC-3): > 10 µM
IC50 (NB-4): > 10 µM
IC50 [1]: > 10 µM
EC50 [2]: 2.2 µM
IC50 (A549): 6.8 µM
IC50 (MCF7): 7.4 µM
selectivity ratio [3]: 40.3
CC50 at 72 h [4]: 86.7 µM

COc1c(O)c(C(=O)O)c2c(c1OC)-c1c(cc3c(c1OC)OCO3)[C@H](O)[C@H](C)[C@H](C)C2
IC50 (PC-3): 9.2 µM
IC50 (NB-4): > 10 µM
IC50 [1]: > 10 µM
EC50 [2]: 1.4 µM
IC50 (A549): 5.9 µM
IC50 (MCF7): > 10 µM
selectivity ratio [3]: 55.3
CC50 at 72 h [4]: 75.2 µM

COc1c2c(cc(CC(C)=O)c1-c1c(CC(C)=O)cc3c(c1OC)OCO3)OCO2
IC50 (PC-3): > 10 µM
IC50 (NB-4): 7.3 µM
IC50 [1]: 8.2 µM
EC50 [2]: 3.9 µM
IC50 (A549): > 6.5 µM
IC50 (MCF7): > 10 µM
selectivity ratio [3]: 14.1
CC50 at 72 h [4]: 54.5 µM

COc1cc(CC(C)=O)c(-c2c(CC(C)=O)cc(OC)c(OC)c2O)c(O)c1OC
IC50 (PC-3): 5.1 µM
IC50 (NB-4): 2.9 µM
IC50 [1]: 3.3 µM
EC50 [2]: 4.2 µM
IC50 (A549): 8.6 µM
IC50 (MCF7): 7.8 µM
selectivity ratio [3]: 9.2
CC50 at 72 h [4]: 38.8 µM

COc1cc2c(c(OC)c1OC)-c1c(cc(OC)c(OC)c1OC)[C@H](OCC(C)C)[C@@H](C)[C@@H](C)C2
IC50 (PC-3): > 10 µM
IC50 (NB-4): > 10 µM
IC50 [1]: > 10 µM
EC50 [2]: 5.9 µM
IC50 (A549): > 10 µM
IC50 (MCF7): > 10 µM
selectivity ratio [3]: > 33.7
CC50 at 72 h [4]: > 200 µM

COc1cc2c(c(OC)c1OC)-c1c(cc(O)c(OC)c1OC)[C@H](OCC(C)C)[C@@H](C)[C@@H](C)C2
IC50 (PC-3): > 10 µM
IC50 (NB-4): > 10 µM
IC50 [1]: > 10 µM
EC50 [2]: 3.5 µM
IC50 (A549): > 10 µM
IC50 (MCF7): > 10 µM
selectivity ratio [3]: > 58
CC50 at 72 h [4]: > 200 µM

COc1cc2c(c(OC)c1OC)-c1c(cc(O)c(OC)c1OC)C[C@H](C)[C@@](C)(O)C2
EC50 [2]: 8.2 µM
selectivity ratio [3]: 15.1
CC50 at 72 h [4]: 124 µM

C/C=C(/C)C(=O)O[C@H]1c2cc(OC)c(OC)c(OC)c2-c2c(cc(OC)c(OC)c2OC)C[C@H](C)[C@]1(C)O
IC50 (PC-3): > 10 µM
IC50 (NB-4): > 10 µM
IC50 [1]: 7.8 µM
EC50 [2]: 11.5 µM
IC50 (A549): > 10 µM
IC50 (MCF7): > 10 µM
selectivity ratio [3]: 7.4
CC50 at 72 h [4]: 84.7 µM

COc1cc2c(c(O)c1OC)-c1c(cc(OC)c(OC)c1OC)[C@H](OC(=O)c1ccccc1)[C@@H](C)[C@@](C)(O)[C@H]2OC(C)=O
IC50 (PC-3): > 10 µM
IC50 (NB-4): 7.4 µM
IC50 [1]: > 10 µM
EC50 [2]: 8.3 µM
IC50 (A549): > 10 µM
IC50 (MCF7): 9.7 µM
selectivity ratio [3]: 17.8
CC50 at 72 h [4]: 147 µM

COc1cc2c(c(OC)c1OC)-c1c3cc4c(c1OC[C@@H](C)[C@@](C)(O)C(=O)O[C@@H]2[C@@](C)(O)[C@@H](C)C3)OCO4
EC50 [2]: 9.8 µM
selectivity ratio [3]: 18.9
CC50 at 72 h [4]: 186 µM

COc1cc2c(c(O)c1OC)-c1c(cc3c(c1OC)OCO3)C[C@H](C)[C@H](C)C2 (racemic)
IC50 (PC-3): > 10 µM
IC50 (NB-4): > 10 µM
IC50 [1]: > 10 µM
IC50 (A549): > 10 µM
IC50 (MCF7): > 10 µM

COc1cc2c(c(OC)c1OC)-c1c(cc3c(c1OC)OCO3)[C@H](OC(=O)C=C(C)C)[C@@](C)(O)[C@@H](C)C2 [GOMISIN F]
IC50 (PC-3): > 10 µM
IC50 (NB-4): > 10 µM
IC50 [1]: > 10 µM
EC50 [2]: 8.3 µM
IC50 (A549): > 10 µM
IC50 (MCF7): > 10 µM
selectivity ratio [3]: 7.5
CC50 at 72 h [4]: 61.9 µM

C/C=C(/C)C(=O)O[C@H]1c2cc(OC)c(OC)c(OC)c2-c2c(cc3c(c2OC)OCO3)[C@H](OC(C)=O)[C@H](C)[C@@H]1C [INTERIOTHERIN C]
IC50 (PC-3): > 10 µM
IC50 (NB-4): > 10 µM
IC50 [1]: > 10 µM
IC50 (A549): > 10 µM
IC50 (MCF7): > 10 µM

COc1cc2c(c(OC)c1OC)-c1c(cc3c(c1OC)OCO3)[C@H](O)[C@H](C)[C@H](C)C2 [ISOGOMISIN O]
IC50 (PC-3): > 10 µM
IC50 (NB-4): > 10 µM
IC50 [1]: > 10 µM
IC50 (A549): > 10 µM
IC50 (MCF7): > 10 µM

COc1c(O)cc2c(c1OC)-c1c(cc(O)c(OC)c1OC)[C@H](OCc1ccccc1)[C@@H](C)[C@@H](C)C2 [MARLIGNAN G]
IC50 (PC-3): 9.5 µM
IC50 (NB-4): > 10 µM
IC50 [1]: > 10 µM
IC50 (A549): 8.6 µM
IC50 (MCF7): > 10 µM

CC(=O)O[C@H]1C(=O)[C@@]2(C)[C@H]([C@H](OC(=O)c3ccccc3)[C@]3(O)C[C@H](OC(=O)[C@H](O)[C@@H](NC(=O)c4ccccc4)c4ccccc4)C(C)=C1C3(C)C)[C@]1(OC(C)=O)CO[C@@H]1C[C@@H]2O [PACLITAXEL]
IC50 (NB-4): 0.03 µM
IC50 [1]: 0.2 µM
IC50 (A549): 0.02 µM

COc1cc2c(c(OC)c1OC)-c1c(cc3c(c1OC)OCO3)C[C@H](C)[C@H](C)[C@H]2OC(C)=O [RUBSCHISANTHERIN]
IC50 (PC-3): > 10 µM
IC50 (NB-4): > 10 µM
IC50 [1]: > 10 µM
EC50 [2]: 4.7 µM
IC50 (A549): > 10 µM
IC50 (MCF7): > 10 µM
selectivity ratio [3]: 18.2
CC50 at 72 h [4]: 85.2 µM

COc1cc(CO)c(-c2c(C[C@H](C)C(C)=O)cc3c(c2OC)OCO3)c(OC)c1OC [SCHISPHENONE]
IC50 (PC-3): 8.9 µM
IC50 (NB-4): > 10 µM
IC50 [1]: > 10 µM
EC50 [2]: 12.7 µM
IC50 (A549): > 10 µM
IC50 (MCF7): > 10 µM
selectivity ratio [3]: 12.3
CC50 at 72 h [4]: 156 µM

Cc1cn([C@H]2C[C@H](N=[N+]=[N-])[C@@H](CO)O2)c(=O)[nH]c1=O [ZIDOVUDINE]
EC50 [2]: 0.034 µM
CC50 at 72 h [4]: > 200 µM
